Read-outs that look alike come from different tables or passages of the source.
Assays:
[1] = target: Human DNA polymerase beta (hpol β) (Homo sapiens, UniProt P06746); test: Fluorescence-based polymerase assay, hpol β; format: biochemical
hpol ι = target: T1, hpol ι (Homo sapiens, UniProt Q9UNA4); test: Fluorescence-based polymerase assay, hpol ι; format: biochemical
T1 sequence (Q9UNA4 26-446): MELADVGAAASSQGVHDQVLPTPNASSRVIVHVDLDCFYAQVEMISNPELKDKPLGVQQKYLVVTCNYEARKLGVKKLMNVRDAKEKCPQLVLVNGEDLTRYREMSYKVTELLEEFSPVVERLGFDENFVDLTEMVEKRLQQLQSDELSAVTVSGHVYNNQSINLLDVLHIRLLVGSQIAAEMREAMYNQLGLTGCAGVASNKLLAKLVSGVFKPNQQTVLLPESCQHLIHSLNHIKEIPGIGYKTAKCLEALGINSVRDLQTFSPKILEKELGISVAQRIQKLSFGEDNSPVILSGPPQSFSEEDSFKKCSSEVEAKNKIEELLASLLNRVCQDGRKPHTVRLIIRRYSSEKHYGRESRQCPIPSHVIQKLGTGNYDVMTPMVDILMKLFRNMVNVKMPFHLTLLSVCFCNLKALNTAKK

Dpo4 = target: T2, Dpo4 (Saccharolobus solfataricus, UniProt Q97W02); test: Fluorescence-based polymerase assay, Dpo4; format: biochemical, Sulfolobus solfataricus
T2 sequence (Q97W02 1-352): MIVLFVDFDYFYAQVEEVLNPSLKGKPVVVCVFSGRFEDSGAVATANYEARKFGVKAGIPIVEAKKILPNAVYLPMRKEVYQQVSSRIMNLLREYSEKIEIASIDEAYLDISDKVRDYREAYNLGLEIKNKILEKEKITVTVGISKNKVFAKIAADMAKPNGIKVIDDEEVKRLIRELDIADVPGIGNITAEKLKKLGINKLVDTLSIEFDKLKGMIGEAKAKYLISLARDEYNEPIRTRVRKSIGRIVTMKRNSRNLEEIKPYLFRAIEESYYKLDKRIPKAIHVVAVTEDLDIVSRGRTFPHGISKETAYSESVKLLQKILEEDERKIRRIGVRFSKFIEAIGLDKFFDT

Dpo1 = target: T3, Dpo1 (Saccharolobus solfataricus, UniProt P26811); test: Fluorescence-based polymerase assay, Dpo1; format: biochemical, S. solfataricus
T3 sequence (P26811 1-882): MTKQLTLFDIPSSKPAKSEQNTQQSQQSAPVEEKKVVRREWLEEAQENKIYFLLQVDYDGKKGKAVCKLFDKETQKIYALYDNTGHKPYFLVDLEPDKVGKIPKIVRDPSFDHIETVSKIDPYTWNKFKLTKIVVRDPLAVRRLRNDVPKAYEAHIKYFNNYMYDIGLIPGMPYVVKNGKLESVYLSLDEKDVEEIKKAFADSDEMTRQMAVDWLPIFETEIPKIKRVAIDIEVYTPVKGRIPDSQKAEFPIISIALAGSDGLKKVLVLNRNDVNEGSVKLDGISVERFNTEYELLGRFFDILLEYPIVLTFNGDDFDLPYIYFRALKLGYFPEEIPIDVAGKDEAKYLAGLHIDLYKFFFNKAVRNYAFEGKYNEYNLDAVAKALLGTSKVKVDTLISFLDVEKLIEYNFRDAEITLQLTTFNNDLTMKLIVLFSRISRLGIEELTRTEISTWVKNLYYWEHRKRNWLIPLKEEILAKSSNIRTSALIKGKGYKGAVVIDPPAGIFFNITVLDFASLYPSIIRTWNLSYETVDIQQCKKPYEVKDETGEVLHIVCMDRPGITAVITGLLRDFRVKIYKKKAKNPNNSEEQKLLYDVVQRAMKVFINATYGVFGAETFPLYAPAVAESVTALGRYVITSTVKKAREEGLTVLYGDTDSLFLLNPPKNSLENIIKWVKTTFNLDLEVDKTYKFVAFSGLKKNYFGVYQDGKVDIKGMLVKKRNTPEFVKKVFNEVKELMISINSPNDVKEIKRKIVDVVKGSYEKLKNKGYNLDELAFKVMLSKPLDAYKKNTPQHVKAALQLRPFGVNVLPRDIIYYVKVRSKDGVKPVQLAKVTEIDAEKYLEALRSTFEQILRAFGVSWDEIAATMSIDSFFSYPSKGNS

HIV-1 RT = HIV-1 RT (Human immunodeficiency virus type 1 group M subtype B, UniProt P04585); test: Fluorescence-based polymerase assay, HIV-1 RT; format: biochemical
hpol η = test: Steady-state kinetic analysis of hpol η activity in the presence of inhibitor; format: biochemical, human; settings: for kcat: varying dTTP
Procedure, shortened: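 Recombinant hpol η (His/GST-tagged in E. coli BL21(DE3), nickel then GST affinity, GST cleaved) in the fluorescence strand-displacement assay (TAMRA-labelled displaced strand), in 50 mM Tris pH 8.0, 40 mM NaCl, 2 mM DTT, 0.01% Tween-20. dTTP was 1–100 µM and inhibitor 0 or 1–50 µM. RFU were converted to product, linear velocities fit to a hyperbola and corrected for enzyme concentration to give kcat and Km,dTTP.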

## O=C1NC(=S)NC(=O)C1=Cc1cn(C(=O)c2ccccc2Br)c2ccc(Cl)cc12 [ITBA-12, 5-((1-(2-bromobenzoyl)-5-chloro-1H-indol-3-yl)methylene)-2-thioxodihydropyrimidine-4,6(1H,5H)-dione]
[1]
  IC50: 41 ± 24 µM
[1]; hpol β versus hpol η
  Fold difference in IC50 between hpol η and hpol β: ~ 1.4 fold
Hpol ι
  IC50: ~80 µM
Dpo4
  IC50: ~80 µM
Dpo1
  IC50: ~80 µM
HIV-1 RT
  IC50: ~80 µM
Hpol η; read-out: Km,dTTP, varying dTTP, [ITBA-12] 1 μM
  Km: 6.7 ± 0.9 µM
Hpol η; read-out: Km,dTTP, varying dTTP, [ITBA-12] 10 μM
  Km: 7.6 ± 1 µM
Hpol η; read-out: Km,dTTP, varying dTTP, [ITBA-12] 20 μM
  Km: 8.5 ± 1.4 µM
Hpol η; read-out: Km,dTTP, varying dTTP, [ITBA-12] 40 μM
  Km: 15 ± 2 µM
Hpol η; read-out: Km,dTTP, varying dTTP, [ITBA-12] 50 μM
  Km: 26.7 ± 5.6 µM
Hpol η; [ITBA-12] 1 μM
  kcat: 0.065 ± 0.0017 s⁻¹
Hpol η; [ITBA-12] 10 μM
  kcat: 0.0717 ± 0.0017 s⁻¹
Hpol η; [ITBA-12] 20 μM
  kcat: 0.0667 ± 0.0033 s⁻¹
Hpol η; [ITBA-12] 40 μM
  kcat: 0.07 ± 0.0033 s⁻¹
Hpol η; [ITBA-12] 50 μM
  kcat: 0.0583 ± 0.005 s⁻¹

From paper PMC3746001 (ACS chemical biology, 2013)
